Compound activity: PubChem, several laboratories
An excerpt weighted towards active compounds, which were near 2.1% of everything screened.
Hck-Nef inh – inhibitors of human Hck kinase activated by Nef; P08631; Recombinant Hck-YEEI plus Nef, Z-Lyte FRET kinase assay; inhibition, % at 20 µM; hit rate 0.68% among 220,000;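 active = Hck-Nef kinase inhibition above about 50%, limit read from the data; inactive = inhibition below that limit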;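 also: 0% = DMSO with Hck plus Nef and 100% = Hck alone without Nef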
Runt-CBFb FRET – blocks binding of human RUNX1 Runt domain to CBFb; Q01196+Q13951; Cerulean-Runt/Venus-CBFb FRET ratio 530/480, 1 h; inhibition, % at 20 µM; hit rate 0.46% among 220,000;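 active = inhibition over about 50% at 20 µM in the single-dose screen, limit read from the data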;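 also: 0% = DMSO wells and 100% = excess unlabeled CBFb competitor control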
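Assay system: Cerulean-Runt domain / Medium: Tris 50 mM pH 7.5, KCl, K2SO4, 0.01% BSA / Timing: protein complex preformed 1 h, compound exposure 1 h, room temperature, dark / Measured by: FRET, excitation 422 nm, emission at 530 and 480 nm / Evaluation: loss of energy transfer signal / Control set: 5 µM unlabeled CBFb as full-inhibition high control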
Runt-SMMHC FRET – inhibitors of human RUNX1 Runt domain binding to CBFb-SMMHC | Q01196+Q13951 | inhibition, % at 20 µM | Cerulean-Runt/Venus-CBFb-SMMHC FRET ratio 530/480, 1 h | AID 1434 | hit rate 0.74% among 220,000;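 active = mean inhibition across duplicate retests at 20 µM reaching about 50%, limit read from the data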;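 also: 0% = DMSO wells and 100% = wells with excess untagged CBFb-SMMHC; inhibitors lower the FRET ratio by blocking Runt binding to CBFb-SMMHC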
p-CIP stab down – lowers stability of the mouse p/CIP coactivator protein | Q05BA5 | F442A p/CIP-EGFP cells, EGFP fluorescence, 16 h | decrease of EGFP signal, % at 10 µM | hit rate 0.01% among 290,000 | AID 1984;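 active = EGFP signal decrease of at least 30% at 10 µM or well 3 SD below plate mean, unless failing retest; inactive = the rest, including hits failing retest or dose response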
DSG3 Ab inh – blocks pemphigus antibody binding to human desmoglein-3. hit rate 0.48% among 310,000. P32926. AID 588358. binding (percent of control), % at 10 µM. DSG3-coupled beads, scFv-anti-DSG3-GFP binding, flow cytometry; active compounds read low;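 active = binding more than 3 SD below its plate's average and above zero; inconclusive = below that plate limit but binding exactly zero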;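 also: hits lower antibody fragment binding to DSG3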
RanGTP-Imp inh – disruptors of Ran-importin-beta complex formation – biochemical, FRET, CFP-Ran, YFP-importin-beta, homogeneous, primary screen. cell-free CFP-Ran/YFP-importin-beta FRET ratio. AID 2216. inhibition, % (no concentration beside the values). hit rate 1.1% among 300,000;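 active = more than half of the replicate wells show a fall in the fluorescence ratio signal beyond about 16%, limit read from the data, passing the limit was not always enough; inconclusive = exactly half of the replicate wells pass the set limit; inactive = fewer than half of replicates pass the limit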;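 also: 0% = DMSO wells and 100% = Ran loaded with GDP instead of GTP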
The depositor's hits bear a star; ? = inconclusive; . = no result given.

SMILES | Hck-Nef inh | Runt-CBFb FRET | Runt-SMMHC FRET | p-CIP stab down | DSG3 Ab inh | RanGTP-Imp inh
COc1ccccc1S(=O)(=O)N(C)C[C@H]1Oc2cc(C#CCC3CCCC3)ccc2S(=O)(=O)N([C@H](C)CO)C[C@H]1C | . | . | . | . | 115.1 | .
CC(Sc1nc(C(F)(F)F)nc2ccccc12)C(=O)NC1CCCC1 (configuration not stated) | . | . | . | . | 99.9 | .
Cc1ccc(C(=O)OCC(=O)Nc2cccc(S(=O)(=O)NC3=NCCCCC3)c2)c(C)c1 | -18.1 | -9.5 | -2.2 | -2.3 | 74.2* | 6.8
CCc1ccc(C2C(C#N)=C(N)Oc3cc(N)ccc32)cc1 (configuration not stated) | . | . | . | -7.3 | 115.5 | 95.5*
O=C(CN1C(=O)NC2(CCCc3ccccc32)C1=O)N1CCCCC1 (configuration not stated) | . | . | . | . | 94.4 | 1.5
CCCCN1C(=O)NC(c2ccc(OC)cc2)C(C(=O)OCc2ccccc2)=C1C (configuration not stated) | . | . | . | -15.1 | 108.8 | 0.0
O=C(/C=C/Nc1ccc(Oc2ccccc2)cc1)c1ccco1 | -8.4 | -16.6 | -31.8 | 0.1 | 14.0* | -6.1
CCCNc1nc2nc3ccccn3c(=O)c2cc1C(=O)NCCN1CCOCC1 | . | . | . | -1.9 | 111.1 | 130.8*
COc1cc(-c2cc3nc4ccccc4n3c(N)c2C#N)cc(OC)c1OC | 49.9 | 7.2 | 15.4 | -10.2 | 99.3 | 24.9*
CN(C)c1c2ccccc2nc2c(F)c(F)c(F)c(F)c12 | 11.6 | . | 102.1 | -2.1 | 101.8 | 23.1*
CC1CCC(C(C)C)C2=C1C(C#N)(C#N)C(C#N)(C#N)C(c1ccccc1)N2 (configuration not stated) | 17.7 | 8.1 | -2.9 | -3.6 | 107.2 | -3.7
CC(OC(=O)c1ccc(-n2cnnn2)cc1)C(=O)Nc1ccc(F)c(F)c1F (configuration not stated) | . | . | . | . | 102.2 | .
O=C(/C=C/c1cccc(F)c1)N1CCc2ccccc21 | 5.3 | -5.2 | 22.5 | 4.9 | 18.1* | 0.4
CC(C)CC1C(C#N)=C(N)SC(N)=C1C#N | 0.6 | 6.5 | 8.0 | 0.8 | 103.0 | 41.1*
COc1ccc(C2C(C#N)=C(N)Oc3cc(N)ccc32)cc1 (configuration not stated) | . | . | . | -2.2 | 115.5 | 76.6*
CCn1c2ccccc2c(=O)c2ccccc21 | 141.8* | 19.7 | 91.1* | 1.9 | 106.8 | 145.1*
CCCCC[C@H](O)/C=C/[C@H]1C=CC(=O)[C@@H]1C/C=C\CCCC(=O)O | 56.8* | 7.0 | 0.1 | -2.1 | . | .
Cc1cc(-c2ccc(NC(=O)[C@@H]3CCCC[C@@H]3C(=O)O)c(C)c2)ccc1NC(=O)[C@@H]1CCCC[C@@H]1C(=O)O | 1.4 | 5.1 | -4.3 | -39.6 | 105.0 | ?
N#Cc1cc2cc3c(cc2nc1NCCNC(=S)NCCCN1CCOCC1)OCO3 | 74.3* | 102.7* | 100.2* | 14.4 | 95.7 | 1.7
NC(=O)c1ccc(NC(=O)c2ccc3c(c2)CCN3S(=O)(=O)c2ccccc2)cc1 | . | . | . | -7.7 | 10.1* | -1.4
O=C(CCc1ccccc1Cl)NC1CCCN(c2ccc(C(F)(F)F)cn2)C1 (configuration not stated) | . | . | . | 0.6 | 82.3* | 6.5
CCSc1nc(N2CCOCC2)c2c(c1C#N)CC(C)(C)N(C)C2 | 0.4 | 95.2* | 90.8* | 8.9 | 111.1 | -3.1
Cc1nc(Cl)c2c(n1)NC1=C(O2)C(=O)CCC1 | -7.1 | -43.9 | 73.2* | 3.4 | 82.3 | -1.6
COc1ccc(-c2nnc(SCC(=O)Nc3ccc(C(=O)O)cc3)n2-c2ccc(Cl)cc2)cc1 | . | . | . | 2.3 | 107.5 | 2.1
COc1ccc(-c2cn3c(C)c(C(=O)Nc4cccc(NC(C)=O)c4)sc3n2)cc1 | 1.3 | -4.1 | -7.3 | -6.3 | 80.4* | 8.5
CCOC(=O)N/N=C/c1cn(Cc2ccc(Cl)cc2)c2ccccc12 | 3.9 | 0.8 | -2.8 | -6.3 | -27.9* | -7.6
CC(=O)N1C(=O)/C(=C2\SC(=S)N(c3c(C)n(C)n(-c4ccccc4)c3=O)C2=O)c2ccccc21 | 1.5 | 31.2 | 6.2 | 11.5 | 66.8* | 4.2
COc1ccc2c(COC(=O)[C@H](C)NS(=O)(=O)c3ccccc3F)cc(=O)oc2c1 | . | . | . | . | 123.8 | .
Cc1cc(Cl)ccc1OCCCC(=O)OCC(=O)Nc1cccc(S(N)(=O)=O)c1 | . | . | . | . | 100.0 | .
O=C(NCCc1ccccc1C(F)(F)F)C1CCC(=O)N(C2CC2)C1 (configuration not stated) | . | . | . | 4.7 | . | -2.7
